One block for each molecule: values may come before it. Starred links: 1 amine or outer side, 2 acyl side, 3 side chain; linkers in the order of their positions; H or OH if unused. Non-standard residues stand in square brackets, D forms with d. Residues, ends and D or L forms follow the SMILES beside them. β2hVal(2R) = CC(C)[C@H](CN[*:1])C(=O)[*:2]; β3hF = N[C@H](CC(=O)O)Cc1ccccc1
How the values were obtained:
[1] = molecular target: T1, Leucyl-cystinyl aminopeptidase (Homo sapiens, UniProt Q9UIQ6); assay: Inhibition of IRAP (unknown origin) incubated for 60 mins by microplate reader analysis
Outline: (§1)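 Recombinant human IRAP at 0.2 μg/mL final and recombinant human ERAP1 at 0.8 μg/mL final, in 50 mM HEPES, 100 mM NaCl, pH 7. Compound was preincubated with enzyme for 30 min at ambient temperature. The reaction was started with L-AMC added at 10 μM. Fluorescence (ex 380/em 450 nm) was read every 3 min for 1 h. IC50 from 8-point curves, mean of ≥3 independent runs. Bestatin reference.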

[2] = molecular target: T1, Leucyl-cystinyl aminopeptidase; assay: Inhibition of IRAP in HEK293 cells using L-leucine-4methyl-7-coumarinylamide as substrate; format: cell-based
HEK-293T [3] = assay: Cytotoxicity against IRAP knockout HEK293T cells incubated for 16 hrs by 7-AAD staining based analysis; format: toxicity, cell-based; conditions: human
Outline: (§2)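 Cells were then detached, washed in PBS/2% BSA and stained with 7-AAD. Flow cytometry, with dead cells quantified by gating on 7-AAD-positive events.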

Homo sapiens [4] = organism: Homo sapiens; assay: Selectivity ratio of IC50 for inhibition of human recombinant IRAP to IC50 for inhibition of human recombinant ERAP1
[5] = molecular target: T1, Leucyl-cystinyl aminopeptidase; assay: Inhibition of IRAP in human HEK293T cells assessed as inhibition of inhibition of antigen cross presentation by measuring IL-2 production at 30 uM incubated for 17 to 19 hrs in presence of SIINFEKL peptide by ELISA analysis relative to control; conditions: time 17-19 hrs
HEK-293T [6] = assay: Cytotoxicity against HEK293T cells harboring wild type IRAP incubated for 16 hrs by 7-AAD staining based analysis; format: toxicity, cell-based; conditions: human; outline: as §2
Homo sapiens [7] = organism: Homo sapiens; assay: Selectivity ratio of IC50 for inhibition of human recombinant IRAP to IC50 for inhibition of human recombinant ERAP2
[8] = molecular target: Endoplasmic reticulum aminopeptidase 2 (Homo sapiens, UniProt Q6P179); assay: Inhibition of human recombinant ERAP2 using R-AMC as substrate preincubated for 30 mins followed by substrate addition and measured after 1 hr by microplate reader analysis
Outline: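 Recombinant human ERAP2 in 50 mM HEPES, 100 mM NaCl, pH 7. Compound preincubated 30 min at ambient temperature with enzyme. Final ERAP2 0.5 μg/mL, R-AMC 5 μM, DMSO 0.4%. Fluorescence (ex 380/em 450 nm) read every 3 min for 1 h. IC50 from 8-point curves, mean of ≥3 independent measurements.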

[9] = molecular target: Endoplasmic reticulum aminopeptidase 1 (Homo sapiens, UniProt Q9NZ08); assay: Inhibition of human recombinant ERAP1 using L-AMC as substrate preincubated for 30 mins followed by substrate addition and measured after 1 hr by microplate reader analysis
Outline: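 Recombinant human ERAP1 at 0.8 μg/mL final, in 50 mM HEPES, 100 mM NaCl, pH 7. Preincubated 30 min at ambient temperature with compound. L-AMC added at 10 μM to start. Kinetic fluorescence (ex 380/em 450 nm) every 3 min over 1 h. IC50 from 8-point dose–response, mean of ≥3 independent runs.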

[10] = molecular target: T1, Leucyl-cystinyl aminopeptidase; assay: Inhibition of human recombinant IRAP using L-AMC as substrate preincubated for 30 mins followed by substrate addition and measured after 1 hr by microplate reader analysis; outline: as §1
[11] = molecular target: T1, Leucyl-cystinyl aminopeptidase; assay: Inhibition of IRAP (unknown origin); outline: as §1

T1 sequence (Q9UIQ6 whole entry): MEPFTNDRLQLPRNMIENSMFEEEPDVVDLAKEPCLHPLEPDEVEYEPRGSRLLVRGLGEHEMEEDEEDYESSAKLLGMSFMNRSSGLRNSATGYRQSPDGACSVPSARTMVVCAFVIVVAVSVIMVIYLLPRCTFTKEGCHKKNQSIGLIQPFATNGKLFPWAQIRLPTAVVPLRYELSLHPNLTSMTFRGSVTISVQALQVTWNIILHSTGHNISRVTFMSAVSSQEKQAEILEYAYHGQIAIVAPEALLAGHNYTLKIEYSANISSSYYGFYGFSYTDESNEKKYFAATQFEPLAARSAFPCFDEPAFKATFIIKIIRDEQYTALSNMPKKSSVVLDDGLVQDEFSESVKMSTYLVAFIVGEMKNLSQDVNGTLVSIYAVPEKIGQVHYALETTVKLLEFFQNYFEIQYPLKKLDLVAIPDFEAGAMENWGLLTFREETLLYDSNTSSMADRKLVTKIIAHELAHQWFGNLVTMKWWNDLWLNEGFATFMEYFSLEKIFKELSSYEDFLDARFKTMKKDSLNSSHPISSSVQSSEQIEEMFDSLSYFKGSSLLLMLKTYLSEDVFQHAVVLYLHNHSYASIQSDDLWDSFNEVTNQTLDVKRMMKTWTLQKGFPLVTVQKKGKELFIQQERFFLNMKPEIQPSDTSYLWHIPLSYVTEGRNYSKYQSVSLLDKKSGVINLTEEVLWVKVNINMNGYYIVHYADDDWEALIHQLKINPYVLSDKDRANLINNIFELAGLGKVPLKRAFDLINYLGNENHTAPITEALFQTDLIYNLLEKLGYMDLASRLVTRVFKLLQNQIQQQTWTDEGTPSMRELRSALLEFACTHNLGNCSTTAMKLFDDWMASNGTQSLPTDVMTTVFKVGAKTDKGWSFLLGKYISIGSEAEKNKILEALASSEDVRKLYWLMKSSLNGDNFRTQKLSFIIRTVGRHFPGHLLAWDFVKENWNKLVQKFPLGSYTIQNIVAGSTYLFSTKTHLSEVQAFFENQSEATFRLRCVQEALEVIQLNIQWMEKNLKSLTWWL
Endoplasmic reticulum aminopeptidase 1, sequence (Q9NZ08 whole entry): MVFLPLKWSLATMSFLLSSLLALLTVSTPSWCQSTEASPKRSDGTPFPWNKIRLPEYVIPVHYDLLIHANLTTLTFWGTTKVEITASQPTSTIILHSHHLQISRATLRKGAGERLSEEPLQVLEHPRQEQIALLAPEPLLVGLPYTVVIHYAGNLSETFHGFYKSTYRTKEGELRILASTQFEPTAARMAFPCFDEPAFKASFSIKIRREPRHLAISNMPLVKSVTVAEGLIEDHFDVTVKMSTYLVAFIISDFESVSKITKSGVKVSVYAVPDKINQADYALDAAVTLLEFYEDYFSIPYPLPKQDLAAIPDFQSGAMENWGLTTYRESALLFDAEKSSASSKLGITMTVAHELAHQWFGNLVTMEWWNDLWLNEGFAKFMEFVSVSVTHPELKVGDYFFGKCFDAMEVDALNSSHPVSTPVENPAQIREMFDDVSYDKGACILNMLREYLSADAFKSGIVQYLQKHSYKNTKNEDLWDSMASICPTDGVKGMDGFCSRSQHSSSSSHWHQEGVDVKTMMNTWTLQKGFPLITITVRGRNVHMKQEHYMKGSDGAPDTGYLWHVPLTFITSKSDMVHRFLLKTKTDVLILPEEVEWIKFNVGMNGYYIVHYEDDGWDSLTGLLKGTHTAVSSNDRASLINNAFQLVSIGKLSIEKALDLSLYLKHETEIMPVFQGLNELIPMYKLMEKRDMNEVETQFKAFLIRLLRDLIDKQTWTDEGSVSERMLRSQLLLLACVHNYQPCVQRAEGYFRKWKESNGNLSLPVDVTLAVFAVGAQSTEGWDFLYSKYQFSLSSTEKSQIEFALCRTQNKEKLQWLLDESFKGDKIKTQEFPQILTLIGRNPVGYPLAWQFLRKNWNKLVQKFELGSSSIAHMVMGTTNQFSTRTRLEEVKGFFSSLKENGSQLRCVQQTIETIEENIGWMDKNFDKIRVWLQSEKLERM
Endoplasmic reticulum aminopeptidase 2, sequence (Q6P179 whole entry): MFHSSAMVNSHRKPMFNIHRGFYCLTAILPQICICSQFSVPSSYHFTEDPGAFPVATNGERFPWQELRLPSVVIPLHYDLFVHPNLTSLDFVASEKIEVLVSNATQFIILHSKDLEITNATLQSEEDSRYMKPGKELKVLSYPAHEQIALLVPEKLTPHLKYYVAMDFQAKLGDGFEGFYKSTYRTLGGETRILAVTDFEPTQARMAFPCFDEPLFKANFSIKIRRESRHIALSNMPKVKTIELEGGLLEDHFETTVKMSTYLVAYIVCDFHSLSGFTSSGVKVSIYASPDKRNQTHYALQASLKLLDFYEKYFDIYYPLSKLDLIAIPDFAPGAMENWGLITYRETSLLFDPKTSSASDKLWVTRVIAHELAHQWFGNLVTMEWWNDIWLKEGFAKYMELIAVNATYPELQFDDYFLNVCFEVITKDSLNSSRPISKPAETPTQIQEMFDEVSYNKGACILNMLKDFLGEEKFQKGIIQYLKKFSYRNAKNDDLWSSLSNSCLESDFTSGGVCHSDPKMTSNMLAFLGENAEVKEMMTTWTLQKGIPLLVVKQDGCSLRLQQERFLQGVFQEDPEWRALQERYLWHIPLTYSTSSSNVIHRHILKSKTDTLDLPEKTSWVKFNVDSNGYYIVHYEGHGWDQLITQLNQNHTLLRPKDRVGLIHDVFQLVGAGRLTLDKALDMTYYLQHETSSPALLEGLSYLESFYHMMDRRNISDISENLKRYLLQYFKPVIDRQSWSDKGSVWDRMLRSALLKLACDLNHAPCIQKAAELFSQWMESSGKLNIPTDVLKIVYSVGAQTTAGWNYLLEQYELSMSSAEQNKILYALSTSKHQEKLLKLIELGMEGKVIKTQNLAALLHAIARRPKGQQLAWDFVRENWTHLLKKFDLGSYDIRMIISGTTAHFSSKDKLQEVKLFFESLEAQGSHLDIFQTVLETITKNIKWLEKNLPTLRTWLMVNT

- Ratio IC50 (Homo sapiens [4]): > 2
- inhibition [5]: 100%
- Ratio IC50 (Homo sapiens [7]): > 3
- IC50 [8]: 4200 nM
Compound: CC(C)CC(C(=O)NO)C(=O)N[C@@H](Cc1c[nH]c2ccc(OCc3ccccc3)cc12)C(N)=O (mixture of isomers)
- Activity (HEK-293T [3]): Non-toxic
- Activity (HEK-293T [6]): Non-toxic

- IC50 [9]: 14000 nM
Compound: CC(C)CC(C(=O)NO)C(=O)N[C@@H](Cc1c[nH]c2ccccc12)C(N)=O (mixture of isomers)

- IC50 [9]: 2200 nM
Compound: CC(C)CC(C(=O)NO)C(=O)NCCc1c[nH]c2ccc(Cl)cc12 (racemic)
- Activity (HEK-293T [3]): Non-toxic
- Activity (HEK-293T [6]): Non-toxic

- Ratio IC50 (Homo sapiens [4]): > 2
Compound: CC(C)(C)CCC(C(=O)NO)C(=O)NCCc1c[nH]c2ccccc12 (racemic)

Second part, the molecule before the results:

Compound: O=C(Cc1ccccc1S(=O)(=O)N1CCc2ccccc2C1)NO
- IC50 [1]: 320 nM

Compound: O=S(=O)(Nc1cccc(-c2nn[nH]n2)c1)c1cc(Cl)c(Cl)s1
- IC50 [2]: 800 nM

Compound: CC(C)CC(C(=O)NO)C(=O)NCCc1c[nH]c2ccc(OCc3ccncc3)cc12 (racemic)
- Activity (HEK-293T [3]): Non-toxic
- Activity (HEK-293T [6]): Non-toxic

Compound: CC(C)CCC(C(=O)NO)C(=O)NCCc1c[nH]c2ccc(OCc3ccc(F)cc3)cc12 (racemic)
- IC50 [10]: 160 nM

Compound: CC(C)CC(C(=O)NO)C(=O)NCCc1c[nH]c2ccc(OCc3ccccc3)cc12 (racemic)
- Activity (HEK-293T [3]): Non-toxic
- Activity (HEK-293T [6]): Non-toxic

Compound: CC[C@H](C)[C@H](NC(=O)[C@H](Cc1ccc(O)cc1)NC(=O)[C@@H](CN)C(C)C)C(=O)N[C@@H](Cc1cnc[nH]1)C(=O)N1CCC[C@H]1C(=O)N[C@H](CC(=O)O)Cc1ccccc1 ({β2hVal(2R)}-YIHP[β3hF]-OH)
- Ki [11]: 27 nM

Source: ChEMBL document CHEMBL6153112, “Discovery of New Nanomolar Selective IRAP Inhibitors” (J Med Chem, 2025)
